The text below walks through data of ChEMBL document CHEMBL4196022, “Alkynyl-containing phenylthiazoles: Systemically active antibacterial agents effective against methicillin-resistant Staphylococcus aureus (MRSA)” (Eur J Med Chem, 2018).

In data set [1] the test system is Staphylococcus aureus. As to the kind of experiment: Bactericidal activity against methicillin-resistant Staphylococcus aureus USA300 up to 18 hrs by broth microdilution assay. Type of data set: functional. As to conditions: USA300, 18 h, read-out: MBC99.9. On the technique in general: Dilution methods test growth across graded concentrations, often in twofold steps.

Data set [2] has as its system Staphylococcus aureus. As to the kind of experiment: Ratio of MBC to MIC for methicillin-resistant Staphylococcus aureus USA300. Type of data set: functional. The method in brief:
(§1)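 MBC/MIC ratio. […] MBC by plating no-growth wells onto tryptic soy agar at 37 °C for at least 18 h; taken as the concentration giving 99.9% growth inhibition.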

In data set [3] the test system is Staphylococcus aureus. As to the kind of experiment: Antibacterial activity against methicillin-resistant Staphylococcus aureus USA300 after 20 hrs by broth microdilution assay. As to conditions: USA300, 20 h. Format: functional. The method in brief:
(§2)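 Broth microdilution per CLSI in cation-adjusted Mueller Hinton broth. Compounds serially diluted, in triplicate. Incubation at 37 °C for at least 20 hours. MIC taken as the lowest concentration with no visible bacterial growth.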

Data set [4] in a line: Selectivity index, ratio of toxic concentration for human HRT18 cells to MIC for methicillin-resistant Staphylococcus aureus. The note with it: read-out: Selectivity Index. Format: toxicity.
Data set [5] has as its system Staphylococcus aureus. The data set can be described thus: Bactericidal activity against methicillin-resistant Staphylococcus aureus NRS119 up to 18 hrs by broth microdilution assay. The note with it: NRS119, 18 h, read-out: MBC99.9. Type of data set: functional.
Data set [6] concerns Staphylococcus aureus. As to the kind of experiment: Bactericidal activity against methicillin resistant vancomycin-resistant Staphylococcus aureus VRS12 up to 18 hrs by broth microdilution assay. Type of data set: functional. As to conditions: VRS12, 18 h, read-out: MBC99.9. The gist of the method: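 MBC set up from the MIC plates. Aliquots from wells with no growth spotted onto tryptic soy agar and incubated at 37 °C for at least 18 hours. MBC taken as the lowest concentration giving 99.9% inhibition of bacterial growth.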

For data set [7], the system named is Staphylococcus aureus. The data set can be described thus: Antibacterial activity against methicillin-resistant Staphylococcus aureus NRS107 after 20 hrs by broth microdilution assay. Type of data set: functional. The note with it: NRS107, 20 h. The method in brief: as §2
Data set [8] deals with Staphylococcus aureus. As to the kind of experiment: Bactericidal activity against methicillin resistant vancomycin-resistant Staphylococcus aureus VRS10 up to 18 hrs by broth microdilution assay. As to conditions: VRS10, 18 h, read-out: MBC99.9. Type of data set: functional.
Data set [9] relates to Staphylococcus aureus. The data set can be described thus: Bactericidal activity against methicillin resistant vancomycin-resistant Staphylococcus aureus VRS11a up to 18 hrs by broth microdilution assay. Format: functional. As to conditions: read-out: MBC99.9.
The test system of data set [10] is Staphylococcus aureus. The data set can be described thus: Potency index, ratio of vancomycin MIC to compound MIC for antibacterial activity against vancomycin-resistant Staphylococcus aureus VRS11a. Type of data set: functional.
Data set [11] deals with Staphylococcus aureus. The data set can be described thus: Ratio of MBC to MIC for vancomycin-resistant Staphylococcus aureus VRS12. Type of data set: functional. The gist of the method: as §1
Data set [12] has as its system Staphylococcus aureus. The data set can be described thus: Potency index, ratio of vancomycin MIC to compound MIC for antibacterial activity against vancomycin-resistant Staphylococcus aureus VRS12. Type of data set: functional.
Data set [13] deals with Staphylococcus aureus. As to the kind of experiment: Ratio of MBC to MIC for methicillin-resistant Staphylococcus aureus NRS107. Type of data set: functional. The method in brief: as §1
Data set [14] deals with Staphylococcus aureus. The data set can be described thus: Bactericidal activity against methicillin-resistant Staphylococcus aureus NRS107 up to 18 hrs by broth microdilution assay. Format: functional. As to conditions: NRS107, 18 h, read-out: MBC99.9.
Data set [15] deals with Staphylococcus aureus. As to the kind of experiment: Antibacterial activity against methicillin-resistant Staphylococcus aureus NRS119 after 20 hrs by broth microdilution assay. Format: functional. The note with it: NRS119, 20 h. The gist of the method:
as §2

Data set [16] has as its system Staphylococcus aureus. The data set can be described thus: Antibacterial activity against vancomycin-resistant Staphylococcus aureus VRS12 after 20 hrs by broth microdilution assay. Format: functional. The note with it: VRS12, 20 h. The method in brief:
as §2

Data set [17] concerns Staphylococcus aureus. As to the kind of experiment: Antibacterial activity against vancomycin-resistant Staphylococcus aureus VRS10 after 20 hrs by broth microdilution assay. Type of data set: functional. The note with it: VRS10, 20 h. The method in brief:
as §2

In data set [18] the test system is Staphylococcus aureus. The data set can be described thus: Ratio of MBC to MIC for vancomycin-resistant Staphylococcus aureus VRS10. Format: functional. The gist of the method:
as §1

Data set [19] has as its system Staphylococcus aureus. As to the kind of experiment: Ratio of MBC to MIC for vancomycin-resistant Staphylococcus aureus VRS11a. Type of data set: functional. The gist of the method:
as §1

Data set [20] relates to Staphylococcus aureus. As to the kind of experiment: Ratio of MBC to MIC for methicillin-resistant Staphylococcus aureus NRS123 (USA400). Format: functional. The gist of the method:
as §1

Data set [21] deals with Staphylococcus aureus. As to the kind of experiment: Potency index, ratio of vancomycin MIC to compound MIC for antibacterial activity against vancomycin-resistant Staphylococcus aureus VRS10. Format: functional.
Data set [22] relates to Staphylococcus aureus. The data set can be described thus: Ratio of MBC to MIC for methicillin-resistant Staphylococcus aureus NRS119. Format: functional. The gist of the method: as §1
In a further data set the test system is HRT-18 cell line. The data set can be described thus: Cytotoxicity against human HRT18 cells assessed as reduction in cell viability up to 32 ug/ml after 2 hrs by MTS assay. Type of data set: cell-based. The note with it: hrt-18, 2 h. A general note: Tetrazolium dyes change colour on reduction, which living cells bring about.
Data set [23] relates to Staphylococcus aureus. As to the kind of experiment: Antibacterial activity against methicillin-resistant Staphylococcus aureus NRS123 (USA400) after 20 hrs by broth microdilution assay. Type of data set: functional. The method in brief:
as §2

The subject of data set [24] is Staphylococcus aureus. The data set can be described thus: Antibacterial activity against vancomycin-resistant Staphylococcus aureus VRS11a after 20 hrs by broth microdilution assay. Type of data set: functional. The method in brief: as §2
The subject of data set [25] is Staphylococcus aureus. As to the kind of experiment: Bactericidal activity against methicillin resistant Staphylococcus aureus NRS123 (USA400) up to 18 hrs by broth microdilution assay. Type of data set: functional. The note with it: read-out: MBC99.9.

Converted amounts (≈) assume the structure as drawn.

Broadly, the MIC is the lowest concentration that inhibits growth of the organism. Regarding `C/C(=N\NC1=NCCN1)c1sc(-c2ccc(C#CCC3CCCC3)cc2)nc1C`, the MBC in the data set on Staphylococcus aureus [1] amounted to 32 µg/mL (≈ 78.9 µM). Further, the Ratio entry in the data set with Staphylococcus aureus [2] is given as “<=3”. The same molecule came in with an MIC with Staphylococcus aureus [3] of 8 µg/mL (≈ 19.7 µM).

On to `C/C(=N\NC(=N)N)c1sc(-c2ccc(C#CC(C)(C)N)cc2)nc1C`, for which, in the data set with Staphylococcus aureus [1], the MBC stood at 64 µg/mL (≈ 181 µM). Further, the Ratio result in the data set on Staphylococcus aureus [2] is given as “<=3”. For the same molecule, the lowest concentration to inhibit growth in the data set on Staphylococcus aureus [3] (MIC) was 64 µg/mL (≈ 181 µM).

On to `CCCCCCC#Cc1ccc(-c2nc(C)c(/C(C)=N/NC(=N)N)s2)cc1`, for which the MBC in the data set with Staphylococcus aureus [1] was determined as 8 µg/mL (≈ 21 µM); in the data set on Staphylococcus aureus [5] it was 4 µg/mL (≈ 10.5 µM); with Staphylococcus aureus [6], 4 µg/mL (≈ 10.5 µM); in the data set with Staphylococcus aureus [8], 4 µg/mL (≈ 10.5 µM); in the data set with Staphylococcus aureus [9], 2 µg/mL (≈ 5.24 µM); with Staphylococcus aureus [14] it was 8 µg/mL (≈ 21 µM). In addition, the MBC with Staphylococcus aureus [25] was determined as 4 µg/mL (≈ 10.5 µM). Also, in data set [4], the selectivity ratio was 7 to 31. In addition, the Ratio result in the data set on Staphylococcus aureus [2] was “<=3”; with Staphylococcus aureus [10], greater than 100; with Staphylococcus aureus [11] it was “<=3”; with Staphylococcus aureus [12], 8; in the data set on Staphylococcus aureus [13], “<=3”; in the data set with Staphylococcus aureus [18] it was “<=3”. Also, the Ratio with Staphylococcus aureus [19] (read-out: Ratio) was 4; in the data set with Staphylococcus aureus [20] it was “<=3”; in the data set on Staphylococcus aureus [21] it was greater than 100; in the data set with Staphylococcus aureus [22] (read-out: Ratio) it was 4. The MIC stood at 4 µg/mL (≈ 10.5 µM) in the data set on Staphylococcus aureus [7]; 4 µg/mL (≈ 10.5 µM) against Staphylococcus aureus [3]; 1 µg/mL (≈ 2.62 µM) in the data set on Staphylococcus aureus [15]; 2 µg/mL (≈ 5.24 µM) against Staphylococcus aureus [16]; 2 µg/mL (≈ 5.24 µM) in the data set on Staphylococcus aureus [17]; 4 µg/mL (≈ 10.5 µM) in the data set with Staphylococcus aureus [23]. The same molecule showed an MIC in the data set on Staphylococcus aureus [24] of 0.5 µg/mL (≈ 1.31 µM). For the same molecule, the Activity entry in the data set with HRT-18 cell line was “Non-Toxic”.

On to `C/C(=N\NC1=NCCN1)c1sc(-c2ccc(C#CC3CCCC3)cc2)nc1C`, for which the MBC is 16 µg/mL (≈ 40.9 µM) in the data set on Staphylococcus aureus [1]; 32 µg/mL (≈ 81.7 µM) with Staphylococcus aureus [5]; 16 µg/mL (≈ 40.9 µM) with Staphylococcus aureus [6]; 8 µg/mL (≈ 20.4 µM) in the data set on Staphylococcus aureus [8]; 8 µg/mL (≈ 20.4 µM) in the data set on Staphylococcus aureus [9]; 32 µg/mL (≈ 81.7 µM) in the data set with Staphylococcus aureus [14]. Further, in the data set with Staphylococcus aureus [25], the MBC was determined as 32 µg/mL (≈ 81.7 µM). Moreover, the Ratio entry in the data set with Staphylococcus aureus [2] is “<=3”; with Staphylococcus aureus [10] it was greater than 100; with Staphylococcus aureus [11], “<=3”; in the data set with Staphylococcus aureus [12], greater than 100; in the data set with Staphylococcus aureus [13], “<=3”; in the data set on Staphylococcus aureus [18], “<=3”. Moreover, the Ratio result with Staphylococcus aureus [19] is reported as “<=3”; in the data set on Staphylococcus aureus [20], “<=3”; in the data set with Staphylococcus aureus [21], greater than 100; in the data set on Staphylococcus aureus [22] it was “<=3”. In addition, the MIC against Staphylococcus aureus [7] is 16 µg/mL (≈ 40.9 µM); with Staphylococcus aureus [3], 4 µg/mL (≈ 10.2 µM); against Staphylococcus aureus [15], 32 µg/mL (≈ 81.7 µM); in the data set on Staphylococcus aureus [16] it was 16 µg/mL (≈ 40.9 µM); in the data set with Staphylococcus aureus [17], 4 µg/mL (≈ 10.2 µM); against Staphylococcus aureus [23] it was 16 µg/mL (≈ 40.9 µM). The MIC in the data set on Staphylococcus aureus [24] was 8 µg/mL (≈ 20.4 µM).

For the molecule `C/C(=N\NC1=NCCN1)c1sc(-c2ccc(C#CC3CCCCC3)cc2)nc1C`, in the data set with Staphylococcus aureus [1], the MBC is 8 µg/mL (≈ 19.7 µM). Moreover, the Ratio entry with Staphylococcus aureus [2] was “<=3”. The molecule further returned an MIC with Staphylococcus aureus [3] of 8 µg/mL (≈ 19.7 µM).

As for `CCCCCC#Cc1ccc(-c2nc(C)c(/C(C)=N/NC3=NCCN3)s2)cc1`, the MBC was 8 µg/mL (≈ 20.3 µM) in the data set with Staphylococcus aureus [1]; 32 µg/mL (≈ 81.3 µM) in the data set on Staphylococcus aureus [5]; 32 µg/mL (≈ 81.3 µM) in the data set with Staphylococcus aureus [6]; 64 µg/mL (≈ 163 µM) in the data set with Staphylococcus aureus [8]; 16 µg/mL (≈ 40.7 µM) with Staphylococcus aureus [9]; 32 µg/mL (≈ 81.3 µM) in the data set with Staphylococcus aureus [14]. Besides, in the data set with Staphylococcus aureus [25], the MBC came to 32 µg/mL (≈ 81.3 µM). Besides, the Ratio entry in the data set on Staphylococcus aureus [2] is on record as “<=3”; in the data set on Staphylococcus aureus [10], greater than 100; in the data set on Staphylococcus aureus [11] it was “<=3”; with Staphylococcus aureus [12] it was greater than 100; with Staphylococcus aureus [13] it was “<=3”; with Staphylococcus aureus [18], “<=3”. Further, the Ratio result is on record as “<=3” with Staphylococcus aureus [19], “<=3” in the data set with Staphylococcus aureus [20], greater than 100 in the data set on Staphylococcus aureus [21] and “<=3” in the data set on Staphylococcus aureus [22]. Further, the MIC came out at 16 µg/mL (≈ 40.7 µM) against Staphylococcus aureus [7]; 4 µg/mL (≈ 10.2 µM) with Staphylococcus aureus [3]; 16 µg/mL (≈ 40.7 µM) against Staphylococcus aureus [15]; 16 µg/mL (≈ 40.7 µM) against Staphylococcus aureus [16]; 8 µg/mL (≈ 20.3 µM) against Staphylococcus aureus [17]; 16 µg/mL (≈ 40.7 µM) against Staphylococcus aureus [23]. The same molecule registered an MIC with Staphylococcus aureus [24] of 8 µg/mL (≈ 20.3 µM).
